From PMC11757988 (Scientific Reports, 2025)

What was measured:
[1] = Blood compatibility study; type: cell-based; conditions: rat, heparinized whole blood
How it was run: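 Rat heparinized blood (0.2 mL) added to 3 mL normal saline containing test material at 1000 µg/mL, saline-only negative and distilled-water positive controls; 1 h at 37 °C with shaking; centrifuged 6000 rpm, 20 min; filtered supernatant read at 545 nm for released hemoglobin; activity = (sample − negative control absorbance)/positive control absorbance.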

[2] = Thermogravimetric analysis; type: physicochemical; conditions: TGA
How it was run: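 Samples of about 5 mg in platinum pans heated from 5 °C to 900 °C at 10 °C per min under nitrogen flowing at 60 mL per min; percentage weight loss recorded against temperature.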

[3] = In vivo pharmacokinetic study, intravenous; parameters: species or system female Wistar rats; conditions: rat
How it was run: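 Eight-week-old female Wistar rats (250 ± 10 g), single i.v. dose of test compound solution at 10 mg/kg (nanoparticles at equivalent dose), saline control group. Tail-vein blood (300 µL) at 1–38 h into heparinized tubes; plasma by chilled centrifugation; acetonitrile protein precipitation, nitrogen drying, methanol reconstitution; HPLC-UV with plasma calibration 0.5–20 µg/mL; mean ± SD, n = 6.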

[4] = female, Wistar, plasma, iv, 10 mg/kg
[5] = i.v., DZ 10 mg/kg equivalent, n = 6, listed as DZ-Solution

Temperature at which decomposition started [2]: 340–350 °C
MRT inf [3, 4]: 2.97 ± 0.95 h
Tmax [3, 4]: 1 ± 0.78 h
AUC(0-inf) ([3]; female, Wistar, plasma, iv, 10 mg/kg, AUC0−∞, DZ 10 mg/kg equivalent, n = 6): 2300 µg·h/mL
Cmax ([3]; female, Wistar, plasma, iv, 10 mg/kg, C max, DZ 10 mg/kg equivalent, n = 6): 382 µg/mL
half-life ([3]; female, Wistar, plasma, iv, 10 mg/kg, t1/2, rat, DZ 10 mg/kg equivalent, n = 6): 3.45 h
AUC0−∞ [3, 5]: 2299.73 ± 0.67 µg·h/mL
C max [3, 5]: 381.59 ± 1.12 µg/mL
t1/2 [3, 5]: 3.44 ± 0.44 h
SMILES: O=c1c(-c2ccc(O)cc2)coc2cc(O)ccc12 [DZ, daidzein]
hemolysis at 1 h, 1000 µg/mL [1]: 0.98 ± 0.14%
